# From article PMC8319958 (ACS chemical biology, 2020)
# Numbered stars: 1 amine (or outer) side, 2 acyl side, 3 side chain; on linkers, the order of the positions; unused ones are H or OH. Peptide text beside a SMILES is read from it. * marks the point of attachment. AMC = Cc1cc(=O)oc2cc(N*)ccc12; Suc = O=C(CCC(=O)[*:2])[*:1]; Cbz = O=C(OCc1ccccc1)*
# Experiments:
# MM.1R = test: Cell viability; format: cell-based; conditions: 48 h, read-out: IC50 (cell viability)
# proteasome = target: T1, proteasome (Homo sapiens, UniProt P28074); test: Proteasome stimulation in cells detected with TAS probes; format: cell-based; conditions: cells dosed 1 h with stimulator, washed, TAS3 added, monitored over 60 min
# T1 sequence (P28074 60-263): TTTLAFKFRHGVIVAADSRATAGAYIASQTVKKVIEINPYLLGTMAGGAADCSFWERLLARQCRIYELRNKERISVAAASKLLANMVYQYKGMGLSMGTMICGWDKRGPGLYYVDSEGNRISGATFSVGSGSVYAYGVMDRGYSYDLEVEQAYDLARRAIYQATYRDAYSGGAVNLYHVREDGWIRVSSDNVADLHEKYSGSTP
# Procedure, shortened: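 Cells (A549, 5000/well, adhered) were pretreated 1 h with test compound in culture medium and washed three times with PBS. They were then given 10 μM probe in modified KRBH buffer, and fluorescence was read on a plate reader for […]. After 25 min equilibration each well was zeroed, linear regression was fitted, and activity was expressed as % of the DMSO control.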
# A549 cells = test: Live-cell probe cleavage in A549 cells, with or without proteasome inhibitors; format: cell-based; conditions: 10 μM probe, monitored over 60 min
# 20S CP = 20S CP (Homo sapiens, UniProt P28074); test: LC/MS assay of library peptide cleavage by 20S CP; format: biochemical; conditions: 12 μM peptide, 9 nM 20S CP, 50 mM Tris pH 7.4, 37 °C, 1 h, triplicate
# Procedure, shortened: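 Peptide stocks were 600 μM in DMSO, diluted to 12 μM final in 50 mM Tris pH 7.4. One triplicate got purified 20S CP (9 nM final) and the other buffer alone; both ran 1 h at 37 °C. An equal volume of acetonitrile denatured the enzyme. LC/MS EIC peak areas of intact peptide were scaled to the buffer-control mean (set to 1) to give fraction remaining. The four-mer product mass confirmed the cleavage site.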
compound,measurement,setting,value
CC(C)C[C@@H](C=O)NC(=O)[C@H](CC(C)C)NC(=O)[C@H](CC(C)C)NC(=O)OCc1ccccc1 [MG-132] (Cbz-Leu-Leu-Leu-aldehyde),IC50,MM.1R,264 nM
CC(C)c1ccc2c(c1)c(SC(C)(C)C)c(CC(C)(C)C(=O)O)n2Cc1ccc(Cl)cc1 [MK-886],proteasome stimulation (% activity vs DMSO control),proteasome,strong stimulators
Cc1cc(=O)oc2cc(NC(=O)[C@H](Cc3ccc(O)cc3)NC(=O)[C@@H](NC(=O)[C@H](CC(C)C)NC(=O)[C@H](CC(C)C)NC(=O)CCC(=O)O)C(C)C)ccc12 [Suc-LLVY-AMC] (Suc-LLVY-{AMC}),fluorescence signal (RFU) in cells compared to TAS1,A549 cells,significantly lower
D-Phe,cleavage by 20S CP (in words),20S CP,did not accept
